High-throughput results deposited in PubChem by The Scripps Research Institute Molecular Screening Center.
Compounds with a hit are over-represented: about 1.4% of the library has one in this group of screens.
SIAE primary = human SIAE inhibition, primary screen; Q9HAT2; SIAE FP-Rh probe binding, fluorescence polarization; inhibition, % at 9.66 µM; 370,000 compounds, 0.69% hits; AID 1053197;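 active means inhibition above a cutoff: mean of compounds within the control limits plus 3 SD of those, cut at about 17% in these data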;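 further: 0% = plate median of compound wells and 100% = probe without SIAE protein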
RBBP9 inhibitor = inhibitors of human serine hydrolase RBBP9; recombinant RBBP9, FP-Rh probe fluorescence polarization; inhibition, % at 7.94 µM; 220,000 compounds, 0.2% hits; AID 1515;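 active means inhibition above the campaign mean of all tested compounds plus 3 SD, cut at about 14% in these data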;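 further: plate controls were DMSO wells with RBBP9 for no effect and wells lacking RBBP9 protein for full effect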
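Controls: DMSO-treated enzyme wells and wells lacking RBBP9 | Material: RBBP9 protein | Technique: Fluorescence polarization | Replication: Single well per compound, no replicates | Buffer or medium: Tris-NaCl-Pluronic buffer, pH 8.0 | Timing: 30 min compound preincubation, 45 min probe labeling, 25 °C | Read-out basis: Percent inhibition from mP, scaled between DMSO and no-protein wells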
mABHD4 FP = inhibits mouse alpha/beta hydrolase domain 4 | Q8VD66 | purified mABHD4, FP-Rh probe fluorescence polarization | inhibition, % at 8.92 µM | 370,000 compounds, 0.54% hits | AID 720543;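 active means inhibition exceeding the mean over every tested compound plus 3 SD, cut at about 30% in these data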;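 further: 0% = plate median of compound wells and 100% = S159A mutant with DMSO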
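Test system: mABHD4 protein | Buffer or medium: HEPES pH 7.0 buffer, 150 mM NaCl, 0.01% Pluronic F-127 | Probe or stimulus: FP-Rh fluorescent activity-based probe, added after compound pre-incubation | Timing: Pre-incubation 45 min, probe exposure 60 min, at 25 °C | Technique: Fluorescence polarization, excitation 525 nm, emission 598 nm, BODIPY TMR filters | Repeats: Single well per compound (singlicate)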
HTRA1 inh = blocks human HTRA1 serine peptidase | Q92743 | recombinant HTRA1, FP-rhodamine activity-based probe, fluorescence polarization | inhibition, % at 5.96 µM | 340,000 compounds, 0.5% hits; in the data active means inhibition above about 36%;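 further: 0% = enzyme with DMSO and 100% = wells lacking enzyme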
Target sequence (Q92743 whole entry, looked up): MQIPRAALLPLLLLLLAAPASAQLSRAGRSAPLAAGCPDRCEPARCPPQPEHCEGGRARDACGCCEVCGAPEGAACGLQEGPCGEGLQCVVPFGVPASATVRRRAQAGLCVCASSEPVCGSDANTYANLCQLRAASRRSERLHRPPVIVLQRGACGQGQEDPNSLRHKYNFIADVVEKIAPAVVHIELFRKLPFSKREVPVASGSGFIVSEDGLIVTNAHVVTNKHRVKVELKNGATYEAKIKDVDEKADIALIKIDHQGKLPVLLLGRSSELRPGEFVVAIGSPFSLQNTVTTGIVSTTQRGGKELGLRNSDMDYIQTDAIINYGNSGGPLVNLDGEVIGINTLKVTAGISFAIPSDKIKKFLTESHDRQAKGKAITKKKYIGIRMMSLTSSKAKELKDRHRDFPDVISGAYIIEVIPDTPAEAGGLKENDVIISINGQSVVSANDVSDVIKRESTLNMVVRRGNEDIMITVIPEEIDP
SIAE inh conf = human SIAE inhibition, confirmation | SIAE FP-Rh activity-based probe, fluorescence polarization | AID 1117263 | shares compounds with SIAE primary | inhibition, % at 9.66 µM | 2,300 compounds, 13% hits;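 active means mean inhibition of the replicates above the hit cutoff set in the primary screen, cut at about 17% in these data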;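 further: 0% = SIAE with DMSO and probe and 100% = probe without SIAE; inhibitors lower polarization as more probe stays unbound to SIAE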
* = called active by the depositor; / = no result given.

SMILES	SIAE primary	RBBP9 inhibitor	mABHD4 FP	HTRA1 inh	SIAE inh conf
COc1ccc(C(=O)N/C(=C\c2ccccc2)C(=O)N2CCOCC2)cc1	-11	/	2	8	/
COc1ccc(N2CCCN(CC(=O)Nc3ccccc3C)CC2)cc1	3	/	1	/	/
Cc1ccc2c(c1)c1ncnc(N3CCOCC3)c1n2C	-6	-7	0	7	/
CS(=O)(=O)c1ccc(Nc2nc(C(N)Cc3ccc(Cl)cc3)cs2)cc1 (configuration not stated)	3	/	-3	/	/
O=S1(=O)c2ccc(N3CCSCC3)cc2Oc2ccccc2CN1Cc1cn(Cc2ccc(C(F)(F)F)cc2)nn1	2	/	-8	/	/
Nc1ccc(NC(=S)Nc2ccccc2)cc1	17*	-6	12	18	3
CCOC(=O)c1ccc(Nc2nc(C(=O)OCC)nc3ccccc23)cc1	-46	-8	-30	-54	/
Cc1cc(-c2csc(NC(=O)c3ccc(=O)[nH]c3)n2)c(C)n1Cc1ccccc1	26*	-8	-6	18	0
Cc1c(C(=O)N2CCN(c3ccccn3)CC2)cccc1[N+](=O)[O-]	18*	-4	5	-2	-5
COc1ccc(NC(=S)N/N=C2\CC(C)(C)Oc3ccc(O)cc32)cc1	35*	11	7	10	28*
CCCNC(=O)C1(C)CCCN(C(=O)c2cccc(C(F)(F)F)c2)C1 (configuration not stated)	0	/	2	/	/
CCOC(=O)/C(=N\Nc1ccc(Cl)cc1)c1csc(Nc2ccccc2)n1	20*	-12	2	28	-3
Cc1nonc1C(=O)N/N=C/c1ccc(O)c(O)c1	9	0	13	23	/
COc1ccc(-c2nc3ccc(Br)cn3c2Cc2cccc(Cl)c2)cc1OC	-2	/	-6	/	/
COc1ccc(-c2cc3ccccc3n2CC(O)CN2CCC(C)CC2)cc1 (configuration not stated)	-1	4	11	-9	/
CC(Sc1nnc(Nc2ccccc2)s1)C(=O)Nc1nc(-c2ccccc2)cs1 (configuration not stated)	22*	-7	-3	-18	5
O=C(N/N=C/c1c(O)n(-c2ccccc2Cl)c(=O)c2ccccc12)c1cccnc1	9	1	22	31	/
CC1=CC(C)(C)Nc2ccc(OC(=O)CN3C(=O)c4cccc5cccc(c45)C3=O)cc21	19*	2	13	24	1
Nc1ncnc2c1ncn2[C@@H]1O[C@H](C(=O)N[C@@H](CO)Cc2ccccc2)[C@@H](O)[C@H]1O	25*	/	6	/	25*
CCCCN1C(=O)C(C(=O)OCC)CC2=C1CCCC2=O (configuration not stated)	1	/	5	11	/
CCCN(CCC)CC(O)Cn1cc(/C=C/C(=O)c2ccccc2)c2ccccc21 (configuration not stated)	18*	1	5	-8	-6
Cc1nccn1-c1ccc(NC(=O)[C@@H](Cc2ccccc2)NC(=O)[C@H]2O[C@@H](n3ccc(=O)[nH]c3=O)[C@H](O)[C@@H]2O)cc1	54*	/	-19	/	44*
Cn1nnnc1SCC(=O)Nc1ccc(C(=O)N2CCN(Cc3ccccc3F)CC2)cc1	18*	/	5	-4	5
CC(Sc1nnc(NCc2ccccc2)s1)C(=O)Nc1ccc2c(c1)C(=O)c1ccccc1C2=O (configuration not stated)	18*	9	22	-1	-28
COCCNc1nc(NCc2ccc(NC(C)=O)cc2)c2sc(-c3ccccc3)cc2n1	27*	/	22	/	18*
SMILES	SIAE primary	RBBP9 inhibitor	mABHD4 FP	HTRA1 inh	SIAE inh conf
O=C(CSc1nc2ccccc2o1)N1N=C(c2cccs2)CC1c1ccc(F)cc1 (configuration not stated)	20*	-3	-6	-2	-5
CCOc1ccc2nc(NC(=O)Nc3cccs3)sc2c1	34*	-2	16	3	9
COCCNC(=O)c1cccc(OC2CCN(Cc3cccc(C(C)=O)c3)CC2)c1	26*	/	-1	6	2
Cc1ccc(O)c(NC(=O)c2cc(-c3ccccc3Cl)on2)c1	-8	/	-6	-6	/
O=C(O)C1CC(Br)C(Br)CC1C(=O)O (configuration not stated)	-4	/	1	3	/
Cc1c(C(=O)NNC(=O)c2ccccc2O)oc2ccccc12	21*	/	24	28	10
COc1cccc2c1C(=O)c1ccc3ccccc3c1C2=O	/	-3	/	7	/
